19 compounds from ChEMBL document CHEMBL1131410, “Synthesis and biological evaluation of 4-chloro-3, 5-dinitrobenzotrifluoride analogues as antileishmanial agents” (J Med Chem, 1998) can be followed below.

Data set [1] deals with Leishmania donovani. Kind of data set: In vitro inhibition of Leishmania donovani parasite. Type of data set: functional, organism-based. The gist of the method: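 L. donovani MHOM/SD/62/1S-CL2D axenic amastigote-like forms, seeded at 10^6 cells/mL in amastigote medium with or without drug (DMSO at most 1.25% v/v). Incubated 72 h at 37 °C, humid 5% CO2. A tetrazolium-type Cell Titer reagent was then added for a further 8–12 h and absorbance read at 490 nm. IC50 fitted by a four-parameter log dose-response equation.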

Data set [2] can be described thus: Partition coefficient (logP). Conditions: octanol/water. It is filed as physicochemical.
Data set [3] concerns Cricetinae gen. sp. Kind of data set: Percent suppression of parasitaemia was measured in vivo against Visceral Leishmania donovani in hamsters at 13 mg/kg of dosage level. It is filed as functional, Cricetulus griseus. In outline: (§1)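 Hamsters, six per group, infected intracardially with 1.0×10^7 L. donovani Khartoum amastigotes from donor hamster spleens. Dosed intramuscularly for 4 consecutive days starting day 3 post-infection and screened blind. On day 7 the animals were sacrificed and total parasite number per liver was counted. Result expressed as % suppression of parasitemia.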

For data set [4], the system named is Cricetinae gen. sp. Kind of data set: Percent suppression of parasitaemia was measured in vivo against Visceral Leishmania donovani in hamsters at 208 mg/kg of dosage level. Type of data set: functional, Cricetulus griseus. In outline:
as §1

Data set [5] deals with Cricetinae gen. sp. Kind of data set: Percent suppression of parasitaemia was measured in vivo against Visceral Leishmania donovani in hamsters at 52 mg/kg of dosage level. Type of data set: functional, Cricetulus griseus. In outline: as §1
The test system of data set [6] is Leishmania donovani. Briefly: Compound was evaluated in vitro against Leishmania donovani parasite. Type of data set: functional, organism-based. The gist of the method:
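Axenic amastigote-like L. donovani (MHOM/SD/62/1S-CL2D), seeded at 10^6 cells/mL with or without drug, DMSO ≤1.25% (v/v), 72 h at 37 °C, 5% CO2. Tetrazolium-type dehydrogenase reagent added, further 8–12 h, absorbance at 490 nm; IC50 from four-parameter log dose-response fit.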

Data set [7] has as its system Cricetinae gen. sp. Kind of data set: % suppression of parasitaemia was measured in vivo against Visceral Leishmania donovani in hamsters at 208 mg/kg of dosage level. Type of data set: functional, Cricetulus griseus.
The subject of data set [8] is Cricetinae gen. sp. Kind of data set: % suppression of parasitaemia was measured in vivo against Visceral Leishmania donovani in hamsters at 52 mg/kg of dosage level. It is filed as functional, Cricetulus griseus.

Broadly, the IC50 is the concentration that gives 50% inhibition. Higher therefore signals a need for much substance. As usually defined, the logP is a log measure of how a compound divides between an organic and an aqueous phase. On to `O=S(=O)(c1cc(C(F)(F)F)ccc1Cl)N1CCCCCC1`, for which the midpoint of inhibition with Leishmania donovani [1], the IC50, lay at 56 µM. Also, the logP in data set [2] was found to be 4.57.

In turn, `O=S(=O)(c1cc(C(F)(F)F)ccc1F)N1CCCC1` yielded a half-maximal inhibitory concentration (IC50) in the data set on Leishmania donovani [1] of over 450 µM. For the same compound, the logP in data set [2] turned out to be 2.9.

On to `O=S(=O)(c1cc(C(F)(F)F)ccc1F)N1CCN(c2ccccn2)CC1`, for which the half-maximal inhibitory concentration (IC50) in the data set on Leishmania donovani [1] is over 450 µM. In data set [2], this compound had a logP of 2.91.

Take `O=S(=O)(c1cc(C(F)(F)F)ccc1F)N1CCCCCC1`: in the data set on Leishmania donovani [1], half-maximal inhibition (IC50) required 108 µM. For the same compound, the Suppression with Cricetinae gen. sp. [3] amounted to 11%; in the data set on Cricetinae gen. sp. [4], 19%; with Cricetinae gen. sp. [5], 13%. The compound further displayed a log partition coefficient (logP) in data set [2] of 4.03.

On to `O=S(=O)(c1cc(C(F)(F)F)ccc1Cl)N1CCN(c2ccccn2)CC1`, for which, in the data set with Leishmania donovani [1], the IC50 is 44 µM. The same compound gave a lipophilicity (logP) in data set [2] of 3.45.

Take `O=S(=O)(c1cc(C(F)(F)F)ccc1Cl)N1CCCC1`: in the data set on Leishmania donovani [1], it took 115 µM to reach half-maximal inhibition (IC50). This compound also had a logP in data set [2] of 3.44.

`O=S(=O)(c1cc(C(F)(F)F)ccc1Cl)N1CCCCC1`: the IC50 in the data set on Leishmania donovani [1] stood at 110 µM. In data set [2], this compound had a log partition coefficient (logP) of 4.01.

With `NS(=O)(=O)c1cc(C(F)(F)F)ccc1Cl`, the IC50 with Leishmania donovani [1] was over 450 µM. In data set [2], this compound came in with a log partition coefficient (logP) of 1.98.

In the case of `CCN(CC)CCNS(=O)(=O)c1cc(C(F)(F)F)ccc1Cl`, the IC50 in the data set with Leishmania donovani [1] was over 450 µM. Further, the log partition coefficient (logP) in data set [2] was 3.85.

For the compound `NS(=O)(=O)c1cc(C(F)(F)F)ccc1F`, the half-inhibitory concentration (IC50) with Leishmania donovani [1] is over 450 µM. In addition, in data set [2], the logP was 1.68.

As to `CCN(CC)CCNS(=O)(=O)c1cc(C(F)(F)F)ccc1F`, the IC50 in the data set with Leishmania donovani [1] was over 450 µM. In data set [2], the log partition coefficient (logP) turned out to be 3.3.

As for `CNS(=O)(=O)c1cc(C(F)(F)F)ccc1F`, the IC50 in the data set with Leishmania donovani [1] was over 450 µM. Moreover, the logP in data set [2] was found to be 2.08.

Regarding `O=S(=O)(c1cc(C(F)(F)F)ccc1F)N1CCCCC1`, in the data set on Leishmania donovani [1], the IC50 worked out at 418 µM. For the same compound, the logP in data set [2] came out at 3.47.

Regarding MEGLUMINE ANTIMONATE, the Suppression in the data set on Cricetinae gen. sp. [4] (Cricetulus griseus) came to 73%; in the data set on Cricetinae gen. sp. [5] (Cricetulus griseus), 27%.

Compound `O=[N+]([O-])c1cc(C(F)(F)F)cc([N+](=O)[O-])c1Cl` [CHLORALIN] returned a concentration for half-maximal inhibition (IC50) in the data set on Leishmania donovani [6] of 1.3 µM. In addition, the Suppression is 32% in the data set on Cricetinae gen. sp. [7] and 21% with Cricetinae gen. sp. [8]. In data set [2], this compound gave a lipophilicity (logP) of 3.43.

For the compound `CNS(=O)(=O)c1cc(C(F)(F)F)ccc1Cl`, the IC50 in the data set on Leishmania donovani [1] is over 450 µM. The logP in data set [2] worked out at 2.63.

As for `CN1CCN(S(=O)(=O)c2cc(C(F)(F)F)ccc2F)CC1`, the IC50 with Leishmania donovani [1] is 199 µM. The log partition coefficient (logP) in data set [2] is 2.61.

In the data set on Leishmania donovani [1], `O=S(=O)(c1cc(C(F)(F)F)ccc1N1CCCC1)N1CCCC1` gave an IC50 of 23 µM. Moreover, the Suppression with Cricetinae gen. sp. [3] was found to be 16%; in the data set on Cricetinae gen. sp. [4] it was 30%; in the data set on Cricetinae gen. sp. [5], 29%. In data set [2], this compound yielded a log partition coefficient (logP) of 3.57.

As for `CN1CCN(S(=O)(=O)c2cc(C(F)(F)F)ccc2Cl)CC1`, in the data set on Leishmania donovani [1], the midpoint of inhibition, the IC50, lay at 321 µM. The logP in data set [2] stood at 3.16.
